From ChEMBL document CHEMBL4689842, “EUbOPEN Chemogenomics Library wave 1” (2021)

Experiments:
Format in all cases: toxicity, cell-based
Fibroblast = assay: Multiplex assay against human fibroblast
Outline: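 Live cells carried four stains from seeding: Hoechst33342, BioTracker Green Microtubule Cytoskeleton Dye, MitoTracker Red and Annexin V Alexa Fluor 680. They were imaged on a CQ1 microscope at 37°C and 5% CO2 after compound addition. Using CellPathfinder machine-learning gating, cells were split into Hoechst high-intensity objects or normal cells, normal cells into healthy, pyknosed or fragmented nuclei, and pyknosed cells into mitotic or apoptotic; tubulin, mitochondrial-mass and membrane-permeability phenotypes are per cents of healthy-nucleus cells.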

HEK-293T = assay: Incucyte cell viability with HEK293T; settings: human, 10 µM, compound concentration 10 uM; also: filed as whole numbers so only -1 and 0 and 1 occur
U2OS = assay: Incucyte cell viability with U2OS; settings: human, 10 µM, compound concentration 10 uM; also: filed as whole numbers so only -1 and 0 and 1 occur
[1] = 12 h, 1 µM, compound concentration 1 uM, replicate 1
[2] = 12 h, 1 µM, compound concentration 1 uM, replicate 2
[3] = 12 h, 10 µM, compound concentration 10 uM, replicate 1
[4] = 12 h, 10 µM, compound concentration 10 uM, replicate 2
[5] = 24 h, 1 µM, compound concentration 1 uM, replicate 1
[6] = 24 h, 1 µM, compound concentration 1 uM, replicate 2
[7] = 24 h, 10 µM, compound concentration 10 uM, replicate 1
[8] = 24 h, 10 µM, compound concentration 10 uM, replicate 2
[9] = 48 h, 1 µM, compound concentration 1 uM, replicate 1
[10] = 48 h, 1 µM, compound concentration 1 uM, replicate 2
[11] = 48 h, 10 µM, compound concentration 10 uM, replicate 1
[12] = 48 h, 10 µM, compound concentration 10 uM, replicate 2
[13] = 0 h, replicate number 1, timepoint 0 hours
[14] = 6 h, replicate number 1, timepoint 6 hours
[15] = 12 h, replicate number 1, timepoint 12 hours
[16] = 18 h, replicate number 1, timepoint 18 hours
[17] = 24 h, replicate number 1, timepoint 24 hours

CC(/C=C1\SC(=S)N(CCCC(=O)Nc2ccc(C(=O)O)c(O)c2)C1=O)=C\c1ccccc1
Population Apoptotic (%) (Fibroblast; [1]): 59%
Population Fragmented Nuclei (%) (Fibroblast; [1]): 22%
Population Healthy Nuclei (%) (Fibroblast; [1]): 47%
Population Hoechst High Intensity Objects (%) (Fibroblast; [1]): 11%
Population Membrane Permeable-Phenotype (%) (Fibroblast; [1]): 31%
Population Mitochondria Different-Phenotype (%) (Fibroblast; [1]): 4%
Population Mitotic Cells (%) (Fibroblast; [1]): 40%
Population Normal (%) (Fibroblast; [1]): 88%
Population Pyknosed Nuclei (%) (Fibroblast; [1]): 29%
Population Tubulin-Different-Phenotype (%) (Fibroblast; [1]): 38%
Total Cell Count (Fibroblast; [1]): 167
Population Apoptotic (%) (Fibroblast; [2]): 33%
Population Fragmented Nuclei (%) (Fibroblast; [2]): 10%
Population Healthy Nuclei (%) (Fibroblast; [2]): 81%
Population Hoechst High Intensity Objects (%) (Fibroblast; [2]): 6%
Population Membrane Permeable-Phenotype (%) (Fibroblast; [2]): 7%
Population Mitochondria Different-Phenotype (%) (Fibroblast; [2]): 7%
Population Mitotic Cells (%) (Fibroblast; [2]): 66%
Population Normal (%) (Fibroblast; [2]): 93%
Population Pyknosed Nuclei (%) (Fibroblast; [2]): 7%
Population Tubulin-Different-Phenotype (%) (Fibroblast; [2]): 7%
Total Cell Count (Fibroblast; [2]): 65
Population Apoptotic (%) (Fibroblast; [3]): 62%
Population Fragmented Nuclei (%) (Fibroblast; [3]): 32%
Population Healthy Nuclei (%) (Fibroblast; [3]): 48%
Population Hoechst High Intensity Objects (%) (Fibroblast; [3]): 61%
Population Membrane Permeable-Phenotype (%) (Fibroblast; [3]): 40%
Population Mitochondria Different-Phenotype (%) (Fibroblast; [3]): 9%
Population Mitotic Cells (%) (Fibroblast; [3]): 37%
Population Normal (%) (Fibroblast; [3]): 38%
Population Pyknosed Nuclei (%) (Fibroblast; [3]): 18%
Population Tubulin-Different-Phenotype (%) (Fibroblast; [3]): 54%
Total Cell Count (Fibroblast; [3]): 331
Population Apoptotic (%) (Fibroblast; [4]): 44%
Population Fragmented Nuclei (%) (Fibroblast; [4]): 17%
Population Healthy Nuclei (%) (Fibroblast; [4]): 72%
Population Hoechst High Intensity Objects (%) (Fibroblast; [4]): 7%
Population Membrane Permeable-Phenotype (%) (Fibroblast; [4]): 6%
Population Mitochondria Different-Phenotype (%) (Fibroblast; [4]): 6%
Population Mitotic Cells (%) (Fibroblast; [4]): 55%
Population Normal (%) (Fibroblast; [4]): 92%
Population Pyknosed Nuclei (%) (Fibroblast; [4]): 10%
Population Tubulin-Different-Phenotype (%) (Fibroblast; [4]): 9%
Total Cell Count (Fibroblast; [4]): 88
Population Apoptotic (%) (Fibroblast; [5]): 54%
Population Fragmented Nuclei (%) (Fibroblast; [5]): 23%
Population Healthy Nuclei (%) (Fibroblast; [5]): 50%
Population Hoechst High Intensity Objects (%) (Fibroblast; [5]): 7%
Population Membrane Permeable-Phenotype (%) (Fibroblast; [5]): 29%
Population Mitochondria Different-Phenotype (%) (Fibroblast; [5]): 1%
Population Mitotic Cells (%) (Fibroblast; [5]): 45%
Population Normal (%) (Fibroblast; [5]): 92%
Population Pyknosed Nuclei (%) (Fibroblast; [5]): 25%
Population Tubulin-Different-Phenotype (%) (Fibroblast; [5]): 37%
Total Cell Count (Fibroblast; [5]): 155
Population Fragmented Nuclei (%) (Fibroblast; [6]): 12%
Population Healthy Nuclei (%) (Fibroblast; [6]): 76%
Population Hoechst High Intensity Objects (%) (Fibroblast; [6]): 6%
Population Membrane Permeable-Phenotype (%) (Fibroblast; [6]): 4%
Population Mitochondria Different-Phenotype (%) (Fibroblast; [6]): 10%
Population Normal (%) (Fibroblast; [6]): 93%
Population Pyknosed Nuclei (%) (Fibroblast; [6]): 10%
Population Tubulin-Different-Phenotype (%) (Fibroblast; [6]): 12%
Total Cell Count (Fibroblast; [6]): 64
Population Apoptotic (%) (Fibroblast; [7]): 53%
Population Fragmented Nuclei (%) (Fibroblast; [7]): 32%
Population Healthy Nuclei (%) (Fibroblast; [7]): 45%
Population Hoechst High Intensity Objects (%) (Fibroblast; [7]): 57%
Population Membrane Permeable-Phenotype (%) (Fibroblast; [7]): 44%
Population Mitochondria Different-Phenotype (%) (Fibroblast; [7]): 6%
Population Mitotic Cells (%) (Fibroblast; [7]): 46%
Population Normal (%) (Fibroblast; [7]): 42%
Population Pyknosed Nuclei (%) (Fibroblast; [7]): 22%
Population Tubulin-Different-Phenotype (%) (Fibroblast; [7]): 44%
Total Cell Count (Fibroblast; [7]): 326
Population Apoptotic (%) (Fibroblast; [8]): 44%
Population Fragmented Nuclei (%) (Fibroblast; [8]): 9%
Population Healthy Nuclei (%) (Fibroblast; [8]): 83%
Population Hoechst High Intensity Objects (%) (Fibroblast; [8]): 4%
Population Membrane Permeable-Phenotype (%) (Fibroblast; [8]): 5%
Population Mitochondria Different-Phenotype (%) (Fibroblast; [8]): 14%
Population Mitotic Cells (%) (Fibroblast; [8]): 55%
Population Normal (%) (Fibroblast; [8]): 95%
Population Pyknosed Nuclei (%) (Fibroblast; [8]): 7%
Population Tubulin-Different-Phenotype (%) (Fibroblast; [8]): 14%
Total Cell Count (Fibroblast; [8]): 115
Population Apoptotic (%) (Fibroblast; [9]): 62%
Population Fragmented Nuclei (%) (Fibroblast; [9]): 34%
Population Healthy Nuclei (%) (Fibroblast; [9]): 52%
Population Hoechst High Intensity Objects (%) (Fibroblast; [9]): 14%
Population Membrane Permeable-Phenotype (%) (Fibroblast; [9]): 30%
Population Mitochondria Different-Phenotype (%) (Fibroblast; [9]): 3%
Population Mitotic Cells (%) (Fibroblast; [9]): 37%
Population Normal (%) (Fibroblast; [9]): 85%
Population Pyknosed Nuclei (%) (Fibroblast; [9]): 12%
Population Tubulin-Different-Phenotype (%) (Fibroblast; [9]): 33%
Total Cell Count (Fibroblast; [9]): 146
Population Apoptotic (%) (Fibroblast; [10]): 100%
Population Fragmented Nuclei (%) (Fibroblast; [10]): 15%
Population Healthy Nuclei (%) (Fibroblast; [10]): 81%
Population Hoechst High Intensity Objects (%) (Fibroblast; [10]): 12%
Population Membrane Permeable-Phenotype (%) (Fibroblast; [10]): 18%
Population Mitochondria Different-Phenotype (%) (Fibroblast; [10]): 1%
Population Mitotic Cells (%) (Fibroblast; [10]): 0%
Population Normal (%) (Fibroblast; [10]): 87%
Population Pyknosed Nuclei (%) (Fibroblast; [10]): 2%
Population Tubulin-Different-Phenotype (%) (Fibroblast; [10]): 35%
Total Cell Count (Fibroblast; [10]): 127
Population Apoptotic (%) (Fibroblast; [11]): 69%
Population Fragmented Nuclei (%) (Fibroblast; [11]): 49%
Population Healthy Nuclei (%) (Fibroblast; [11]): 40%
Population Hoechst High Intensity Objects (%) (Fibroblast; [11]): 55%
Population Membrane Permeable-Phenotype (%) (Fibroblast; [11]): 37%
Population Mitochondria Different-Phenotype (%) (Fibroblast; [11]): 13%
Population Mitotic Cells (%) (Fibroblast; [11]): 30%
Population Normal (%) (Fibroblast; [11]): 44%
Population Pyknosed Nuclei (%) (Fibroblast; [11]): 9%
Population Tubulin-Different-Phenotype (%) (Fibroblast; [11]): 54%
Total Cell Count (Fibroblast; [11]): 297
Population Apoptotic (%) (Fibroblast; [12]): 33%
Population Fragmented Nuclei (%) (Fibroblast; [12]): 23%
Population Healthy Nuclei (%) (Fibroblast; [12]): 72%
Population Hoechst High Intensity Objects (%) (Fibroblast; [12]): 12%
Population Membrane Permeable-Phenotype (%) (Fibroblast; [12]): 14%
Population Mitochondria Different-Phenotype (%) (Fibroblast; [12]): 4%
Population Mitotic Cells (%) (Fibroblast; [12]): 66%
Population Normal (%) (Fibroblast; [12]): 87%
Population Pyknosed Nuclei (%) (Fibroblast; [12]): 4%
Population Tubulin-Different-Phenotype (%) (Fibroblast; [12]): 38%
Total Cell Count (Fibroblast; [12]): 74
Growth Rate (HEK-293T; [13]): 0
Growth Rate (HEK-293T; [14]): 1
Growth Rate (HEK-293T; [15]): 0
Growth Rate (HEK-293T; 12 h, replicate number 2, timepoint 12 hours): 1
Growth Rate (HEK-293T; [16]): 0
Growth Rate (HEK-293T; 18 h, replicate number 2, timepoint 18 hours): 1
Growth Rate (HEK-293T; [17]): 0
Growth Rate (HEK-293T; 24 h, replicate number 2, timepoint 24 hours): 1
Growth Rate (U2OS; [13]): 0
Growth Rate (U2OS; [14]): 0
Growth Rate (U2OS; [15]): 1
Growth Rate (U2OS; [16]): 1
Growth Rate (U2OS; [17]): 1
